From ChEMBL document CHEMBL1134836, “Design, synthesis, and biological evaluation of a series of lavendustin A analogues that inhibit EGFR and Syk tyrosine kinases, as well as tubulin polymerization” (J Med Chem, 2001)

How the values were obtained:
DU-145 = experiment: In vitro cytotoxicity against human prostate DU-145 cells.; assay type: functional
[1] = target: Epidermal growth factor receptor (Mus musculus, UniProt Q01279); experiment: Inhibition of epidermal growth factor receptor phosphorylation in BaF3 mouse lymphoid cells.; assay type: cell-based
Sequence of Epidermal growth factor receptor (Q01279 whole entry): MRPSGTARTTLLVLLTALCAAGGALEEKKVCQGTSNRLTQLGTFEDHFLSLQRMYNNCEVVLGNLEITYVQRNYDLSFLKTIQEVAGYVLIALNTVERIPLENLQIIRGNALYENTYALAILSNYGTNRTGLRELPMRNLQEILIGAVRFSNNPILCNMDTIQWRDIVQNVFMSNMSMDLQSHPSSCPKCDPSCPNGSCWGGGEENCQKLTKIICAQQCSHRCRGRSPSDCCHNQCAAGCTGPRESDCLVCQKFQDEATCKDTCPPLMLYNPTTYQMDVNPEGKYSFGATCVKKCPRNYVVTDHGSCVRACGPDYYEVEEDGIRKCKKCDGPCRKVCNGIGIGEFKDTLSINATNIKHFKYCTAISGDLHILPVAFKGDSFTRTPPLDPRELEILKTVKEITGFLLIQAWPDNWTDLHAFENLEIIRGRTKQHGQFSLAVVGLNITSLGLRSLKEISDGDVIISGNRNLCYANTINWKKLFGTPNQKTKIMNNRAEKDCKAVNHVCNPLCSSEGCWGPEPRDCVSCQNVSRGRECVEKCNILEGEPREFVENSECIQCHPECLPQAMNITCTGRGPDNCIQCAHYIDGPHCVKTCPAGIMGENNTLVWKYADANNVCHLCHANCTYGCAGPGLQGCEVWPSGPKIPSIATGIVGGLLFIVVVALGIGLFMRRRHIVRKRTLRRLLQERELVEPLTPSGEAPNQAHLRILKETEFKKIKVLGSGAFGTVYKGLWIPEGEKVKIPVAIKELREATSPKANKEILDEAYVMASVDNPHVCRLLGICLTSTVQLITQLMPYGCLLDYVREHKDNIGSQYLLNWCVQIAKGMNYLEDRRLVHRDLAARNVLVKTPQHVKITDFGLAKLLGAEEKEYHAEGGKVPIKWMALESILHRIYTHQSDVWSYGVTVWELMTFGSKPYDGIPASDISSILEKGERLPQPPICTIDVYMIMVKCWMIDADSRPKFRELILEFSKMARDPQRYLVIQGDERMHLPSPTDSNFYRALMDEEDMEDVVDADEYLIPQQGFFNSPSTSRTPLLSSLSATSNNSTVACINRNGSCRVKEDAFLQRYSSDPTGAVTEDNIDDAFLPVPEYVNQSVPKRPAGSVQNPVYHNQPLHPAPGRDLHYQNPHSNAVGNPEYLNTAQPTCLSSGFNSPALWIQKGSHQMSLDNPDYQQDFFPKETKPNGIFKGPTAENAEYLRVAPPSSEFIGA
Summary of the method: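 BaF3/EGFR cells serum-starved 24 h, then about 10^7 cells/mL treated 2 h at 37 °C with inhibitor at 3-5 concentrations. Chilled 20 min, then given EGF 100 ng/mL for 7 min on ice. Lysates precipitated on concanavalin A beads, run on SDS/PAGE, and immunoblotted with antiphosphotyrosine using ECL detection.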

HCT-116 = experiment: In vitro cytotoxicity against human colon HCT116 cell culture.; assay type: functional
HOP-62 = experiment: In vitro cytotoxicity against human lung HOP-62 cells.; assay type: functional
MCF7 = experiment: Inhibition of DNA synthesis in MCF-7 cells.; assay type: functional, cell-based; settings: Homo sapiens
Summary of the method: (§1)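 Cells seeded at 10^5/well and grown 24 h at 37 °C, then given inhibitor in DMSO at 3-5 concentrations, 3-4 wells each, for 48 h. [3H]thymidine pulse for 2 h. TCA-precipitated label solubilized in perchloric acid and counted.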

MDA-MB-435 = experiment: In vitro cytotoxicity against human breast MDA-MB-435 cells.; assay type: functional
MCF-10A = experiment: Inhibition of DNA synthesis in MCF-10A cells.; assay type: functional, cell-based; settings: Homo sapiens; summary of the method: as §1
OVCAR-3 = experiment: In vitro cytotoxicity against human ovarian OVCAR-3 cells.; assay type: functional
SN12C = experiment: In vitro cytotoxicity against human renal SN12C cells.; assay type: functional
[2] = target: Tyrosine-protein kinase SYK (Homo sapiens, UniProt P43405); experiment: In vitro inhibition of Syk protein tyrosine kinase; assay type: functional
Summary of the method: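 Full-length GST-Syk from baculovirus-infected Sf9 cell lysates, held on glutathione-agarose. Stopped with 10 mM EDTA, beads washed, read by scintillation counting. IC50 determined graphically against DMSO control.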

UACC-62 = experiment: In vitro cytotoxicity against human melanoma UACC-62 cells.; assay type: functional
Cancer cell lines = experiment: Mean graph mid point (MGM) for growth inhibition of all human cancer cell lines successfully tested; assay type: functional
Tubulin beta chain = Tubulin beta chain (Bos taurus, UniProt Q6B856); experiment: Inhibition of bovine tubulin polymerization
Sequence of Tubulin beta chain (Q6B856 whole entry): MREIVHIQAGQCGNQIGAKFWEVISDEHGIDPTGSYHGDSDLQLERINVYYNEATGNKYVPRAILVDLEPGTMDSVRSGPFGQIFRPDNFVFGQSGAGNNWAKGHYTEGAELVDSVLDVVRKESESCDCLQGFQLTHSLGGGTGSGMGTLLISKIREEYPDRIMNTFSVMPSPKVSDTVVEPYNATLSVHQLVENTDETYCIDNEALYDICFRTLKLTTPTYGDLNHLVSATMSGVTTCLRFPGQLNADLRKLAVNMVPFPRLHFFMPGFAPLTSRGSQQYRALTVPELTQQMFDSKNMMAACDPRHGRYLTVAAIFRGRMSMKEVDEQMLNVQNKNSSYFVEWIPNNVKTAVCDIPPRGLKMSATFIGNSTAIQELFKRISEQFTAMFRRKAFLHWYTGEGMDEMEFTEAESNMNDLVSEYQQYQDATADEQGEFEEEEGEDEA
Summary of the method: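 Electrophoretically homogeneous bovine brain tubulin. Polymerization followed spectrophotometrically with a temperature jump from 2-4 °C to 30 °C.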

SF-539 = experiment: In vitro cytotoxicity against human CNS SF-539 cells.; assay type: functional
CCRF-CEM = experiment: Cytotoxic effect on human leukemia CCRF-CEM cells; assay type: functional
cancer cell lines (55) = experiment: Mean graph midpoint (MGM) for growth inhibition of all human cancer cell lines (55); assay type: functional
[3] = target: Tubulin beta chain (Bos taurus) (UniProt Q6B856); settings: 5 uM
Sequence of Tubulin beta chain (Bos taurus) (Q6B856 whole entry): as above

[4] = target: Tubulin beta chain (Bos taurus) (UniProt Q6B856); experiment: Percentage inhibition of binding of [3H]colchicine to tubulin at 50 uM

Row | SMILES | IC50 [1] | IC50 (MCF7) | IC50 [2] | IC50 (Tubulin beta chain) | Inhibition [3] | Inhibition [4] | GI50 (DU-145) | GI50 (HCT-116) | GI50 (HOP-62) | GI50 (MDA-MB-435) | IC50 (MCF-10A) | GI50 (OVCAR-3) | GI50 (SN12C) | GI50 (UACC-62) | MGM (Cancer cell lines) | GI50 (SF-539) | GI50 (CCRF-CEM) | MGM (cancer cell lines (55))
1 | O=C(NCCc1ccc(O)cc1)c1cc(NCc2cc(O)ccc2O)ccc1O | 300 µM | 16 µM | 5 µM | 4.5 µM | – | – | 17 µM | 16 µM | 2.5 µM | 23 µM | 15 µM | 62 µM | 19 µM | 18 µM | 20.4 µM | 2.5 µM | – | –
2 | CC(C)CCCC(C)[C@H]1CC[C@H]2[C@@H]3CCC4C[C@@H](NC(=O)c5cc(NCc6cc(O)ccc6O)ccc5O)CC[C@]4(C)[C@H]3CC[C@]12C (stereo partly specified) | – | > 50 µM | – | > 40 µM | – | – | – | – | – | – | – | – | – | – | – | – | – | >100 µM
3 | O=C(NCc1ccccc1)c1ccc(NCc2cc(O)ccc2O)cc1 | > 100 µM | 16 µM | 18 µM | – | – | – | 15 µM | 10 µM | 20 µM | 12 µM | 34 µM | 6.8 µM | 9.7 µM | 12 µM | 8.8 µM | 9.7 µM | 2700 nM | –
4 | COc1ccc(/C=C\c2cc(OC)c(OC)c(OC)c2)cc1O | – | – | – | – | 98% | – | – | – | – | – | – | – | – | – | – | – | – | –
5 | O=C(NCc1ccccc1)c1cc(NCc2cc(O)ccc2O)ccc1O | 8 µM | 17 µM | 25 µM | 3.2 µM | – | – | 16 µM | 17 µM | 23 µM | 30 µM | 17 µM | 21 µM | 12 µM | 15 µM | 15.5 µM | 21 µM | 3200 nM | –
6 | O=C(NCCc1ccc(Cl)cc1)c1cc(NCc2cc(O)ccc2O)ccc1O | 46 µM | 13 µM | 25 µM | 3.2 µM | – | – | 16 µM | 15 µM | 17 µM | 20 µM | 9 µM | 5.9 µM | 9.8 µM | 13 µM | 10 µM | 8.4 µM | 1600 nM | –
7 | O=C(NCCN1CCOCC1)c1cc(NCc2cc(O)ccc2O)ccc1O | > 50 µM | 14 µM | 1.5 µM | 2.1 µM | – | 34% | 17 µM | 20 µM | – | 13 µM | 16 µM | 87 µM | 22 µM | 17 µM | 19.5 µM | 19 µM | 1800 nM | –
8 | COc1ccc(CCNC(=O)c2cc(NCc3cc(O)ccc3O)ccc2O)cc1 | > 100 µM | 14 µM | 50 µM | 4.2 µM | – | – | 21 µM | 23 µM | 12 µM | 16 µM | 11 µM | 5.5 µM | 72 µM | 14 µM | 15.4 µM | 16 µM | 3200 nM | –

Continued, in another order:

Row | IC50 [1] | IC50 (MCF7) | IC50 [2] | IC50 (Tubulin beta chain) | Inhibition [3] | Inhibition [4] | SMILES | GI50 (DU-145) | GI50 (HCT-116) | GI50 (HOP-62) | GI50 (MDA-MB-435) | IC50 (MCF-10A) | GI50 (OVCAR-3) | GI50 (SN12C) | GI50 (UACC-62) | MGM (Cancer cell lines) | GI50 (SF-539) | GI50 (CCRF-CEM) | MGM (cancer cell lines (55))
9 | 35 µM | 7 µM | 45 µM | 4.2 µM | – | – | O=C(NCCc1ccc(Br)cc1)c1cc(NCc2cc(O)ccc2O)ccc1O | 16 µM | 7.6 µM | 18 µM | 10 µM | 6 µM | 4.2 µM | 6.3 µM | 8.6 µM | 7.6 µM | 15.8 µM | – | –
10 | 4 µM | 10 µM | 8 µM | 5.3 µM | – | – | O=C(NC1CCc2ccccc2C1)c1cc(NCc2cc(O)ccc2O)ccc1O (stereo unspecified) | 17 µM | 16 µM | 17 µM | 9.2 µM | 6 µM | 7.9 µM | 18 µM | 14 µM | 11.2 µM | 2.7 µM | 1400 nM | –
11 | 10 µM | 9 µM | 5 µM | 3.6 µM | – | – | O=C(NCCc1ccccc1)c1cc(NCc2cc(O)ccc2O)ccc1O | 16 µM | 18 µM | 20 µM | 19 µM | 11 µM | 7.7 µM | 18 µM | 14 µM | 14.8 µM | 17 µM | 2700 nM | –
12 | 33 µM | 0.4 µM | 35 µM | 5.7 µM | – | – | O=C(NCCCc1ccccc1)c1ccc(NCc2cc(O)ccc2O)cc1 | 13 µM | 6.4 µM | 16 µM | 5.8 µM | 3 µM | 3 µM | 3.2 µM | 7.9 µM | 5.3 µM | 3.4 µM | 830 nM | –
13 | 4 µM | 12 µM | 5 µM | 4 µM | – | 38% | O=C(NCCc1ccc(F)cc1)c1cc(NCc2cc(O)ccc2O)ccc1O | 18 µM | 9.2 µM | 12 µM | 13 µM | 10 µM | 11 µM | 7.7 µM | 7.8 µM | 0.35 µM | 9.2 µM | 290 nM | –
14 | 14 µM | 11 µM | – | 3.6 µM | – | 45% | CCCCCCNC(=O)c1cc(NCc2cc(O)ccc2O)ccc1O | 15 µM | 17 µM | 19 µM | 15 µM | 14 µM | 4 µM | 6.1 µM | 12 µM | 8.7 µM | 2.3 µM | 560 nM | –
15 | 35 µM | 1 µM | 50 µM | > 40 µM | – | – | CCCCCCCCCCCCNC(=O)c1cc(NCc2cc(O)ccc2O)ccc1O | 11 µM | 2.1 µM | 3.8 µM | 3.2 µM | 3 µM | 1.9 µM | 2.6 µM | 3.2 µM | 2.7 µM | 20 µM | 340 nM | –
16 | 1 µM | 2 µM | 28 µM | 5 µM | – | – | O=C(NCCCc1ccccc1)c1cc(NCc2cc(O)ccc2O)ccc1O | 8.4 µM | 24 µM | 22 µM | 18 µM | 2 µM | 6.5 µM | 15 µM | 14 µM | 13.2 µM | 16 µM | 2400 nM | –
17 | > 200 µM | 3 µM | 5 µM | 4.9 µM | – | – | O=C(NCCc1ccccc1)c1ccc(NCc2cc(O)ccc2O)cc1 | 14 µM | 7.4 µM | 13 µM | 5.1 µM | 7 µM | 2.7 µM | 7.4 µM | 9.4 µM | 6.4 µM | 8.5 µM | 590 nM | –
18 | 500 µM | 5 µM | > 100 µM | 6.9 µM | – | – | O=C(NCCc1ccccc1)c1cccc(NCc2cc(O)ccc2O)c1 | 17 µM | 16 µM | 3.8 µM | 15 µM | 6 µM | 2.8 µM | 13 µM | 13 µM | 12.1 µM | 15 µM | 4400 nM | –
19 | 15 µM | 11 µM | – | 3.6 µM | – | – | O=C(NCCc1ccccn1)c1cc(NCc2cc(O)ccc2O)ccc1O | 17 µM | 17 µM | 20 µM | 13 µM | 7 µM | 17 µM | 19 µM | 17 µM | 16 µM | 29 µM | 1000 nM | –
